Assay outcomes deposited in PubChem BioAssay by several laboratories.
Sampled rows, rich in hits. Any-hit rate of the full collection: about 3.7%.
Myeloid diff MLP – compounds promoting myeloid differentiation; 360,000 tested, 1% active; ER-HoxA9 myeloid progenitors, lysozyme-GFP differentiation, flow cytometry; calls only at 10 µM;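 active = normalized GFP-positive differentiation at or above the plate's own cutoff, the solvent-only control mean plus 3 SD; inconclusive = no clear call, values can overlap the other calls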;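 also: cells exposed to compound for four days before flow analysis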
Exocytosis inh – blocks lytic granule exocytosis | TALL-104 LAMP-1 surface exposure, flow cytometry; cells stimulated with thapsigargin and PMA | inhibition, % at 10 µM | 360,000 tested, 0.66% active;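 active = inhibition above about 55%, limit read from the data; inconclusive = no clear call, values can overlap the other calls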
MC4R barr agon – activates human MC4R beta-arrestin recruitment | 360,000 tested, 0.98% active | U2OS MC4R beta-arrestin complementation, luminescence; percent of melanotan II response, DMSO zero | P32245 | activation, % at 8.9 µM;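 active = activation above a per-plate cutoff, the mean activation of sample wells on that plate plus 3 SD, cut at about 8% in these data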
EBI2 block – antagonists of human EBI2 receptor; EBI2 beta-arrestin recruitment, luminescence, 7a,25-OHC stimulated; P32249; 360,000 tested, 0.81% active; AID 651636; inhibition, % at 5 µM; in the data active = inhibition above about 38%;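 also: enzyme fragment complementation signal reports receptor beta-arrestin coupling in cells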
Target sequence (P32249 whole entry, looked up, the tested form may be a part): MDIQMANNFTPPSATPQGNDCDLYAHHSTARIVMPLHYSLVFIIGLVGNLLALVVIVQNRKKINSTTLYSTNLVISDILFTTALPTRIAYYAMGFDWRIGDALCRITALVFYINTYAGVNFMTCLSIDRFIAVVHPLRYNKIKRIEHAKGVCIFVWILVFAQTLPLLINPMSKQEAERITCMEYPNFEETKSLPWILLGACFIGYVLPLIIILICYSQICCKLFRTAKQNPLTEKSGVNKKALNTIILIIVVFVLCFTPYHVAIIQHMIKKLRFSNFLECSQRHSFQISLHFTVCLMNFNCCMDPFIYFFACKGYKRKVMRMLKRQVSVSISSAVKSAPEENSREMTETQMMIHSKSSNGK
MC4R antagonist – human MC4R antagonism in cAMP assay; inhibition, % at 6.5 µM; P32245; MC4R-expressing cells, MTII-stimulated cAMP, LANCE TR-FRET; 360,000 tested, 0.48% active;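 active = inhibition above its plate's cutoff, the mean of tested wells on that plate plus 3 SD, cut at about 29% in these data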
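System – human MC4R-expressing U2OS cells · Also added – Melanotan II · Dosing – one concentration, 6.5 µM nominal · Timing – 30-min compound, 1-h challenge, 1-h detection, room temperature · Measured by – Eu-cAMP/anti-cAMP TR-FRET, emission 671 nm · Replicates – singlicate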
Exocytosis CP01 – lytic granule exocytosis inhibition; AID 651954; inhibition, % at 10 µM; shares compounds with Exocytosis inh; TALL-104 cells, LAMP-1 externalization, flow cytometry; stimulated with PMA plus thapsigargin; 1,500 tested, 11% active; in the data active = inhibition above about 60%
Large screens that a line does not name were inactive (follow-up assays come after a bar, where shown).

CN1C(=O)N(C)C(=O)C2(Cc3cc(NC(=O)c4ccc(F)cc4)ccc3N3CCCC32)C1=O (stereo not given)	none
CCOc1cccc(CNCCc2c(C)[nH]c3ccc(OC(F)(F)F)cc23)c1O	Myeloid diff MLP inconclusive, Exocytosis inh 78, MC4R barr agon 17 | Exocytosis CP01 83
CCC(C)N1C(=O)NC(=O)C2(Cc3c(ccc4ccccc34)N(C)C2)C1=O (stereo not given)	Exocytosis inh 60 | Exocytosis CP01 inactive
Cc1cccc(C)c1-n1nnnc1C(CCc1ccccc1)N1CCC(n2c(=O)[nH]c3ccccc32)CC1 (stereo not given)	Exocytosis inh 91 (no result: MC4R barr agon, MC4R antagonist) | Exocytosis CP01 95
Cn1c(O)c(C=NCCN2CCOCC2)c(=O)n(C)c1=S	none
S=P(N1CCCCCC1)(N1CC1)N1CC1	Myeloid diff MLP inconclusive
COC(=O)c1c(C)[nH]c(C(=O)C(Cc2ccccc2)N(C)C)c1C (stereo not given)	none
COc1ccc(Cn2c(N)c(C(=O)NCc3ccco3)c3nc4ccccc4nc32)cc1	Myeloid diff MLP active, Exocytosis inh 59 | Exocytosis CP01 inactive
C=CCN1CCc2cccc3c2[C@H]1Cc1ccc(O)c(O)c1-3	Exocytosis inh 84 | Exocytosis CP01 inactive
CCOC(=O)[C@]12Cc3cc(OC)ccc3[C@H]1N(C1CCCCC1)C(=O)c1cc(OC)ccc12	Myeloid diff MLP inconclusive, Exocytosis inh 64 (no result: MC4R barr agon, MC4R antagonist) | Exocytosis CP01 inactive
COC(=O)C1=C(c2cccc(OCc3ccccc3)c2)C[C@@H]2CC[C@H]1N2C(=O)NCCCOC(C)C	Exocytosis inh 98 | Exocytosis CP01 inactive
COc1ccc(-n2c(/C=C/c3ccc(O)cc3)nc3ccccc3c2=O)cc1	none
CCCCCCn1c(O)c(/C=N/N2CCCCCC2)c(=O)[nH]c1=O	none
COC(=O)C1=C(c2cccc(OCc3ccccc3)c2)C[C@@H]2CC[C@H]1N2C(=O)NCCOc1ccc(OC)cc1	none
O=C(c1csc2c1CCCCC2)N1CCC2(CC1)OCCO2	none
COc1ccc(-n2c(/C=C/c3ccc(O)c(OC)c3)nc3ccccc3c2=O)cc1	Myeloid diff MLP active, Exocytosis inh 58 | Exocytosis CP01 inactive
CCOC(=O)[C@]12Cc3ccccc3[C@H]1N(C)C(=O)c1cc(OC)ccc12	none (no result: MC4R barr agon, MC4R antagonist)
Nc1c(C(=O)NCc2ccco2)c2nc3ccccc3nc2n1CCN1CCOCC1	none
CCOC(=O)[C@]12Cc3cc(C)ccc3[C@H]1N(C1CCCCC1)C(=O)c1cc(OC)ccc12	Myeloid diff MLP inconclusive, Exocytosis inh 84, EBI2 block 76 (no result: MC4R barr agon, MC4R antagonist) | Exocytosis CP01 inactive
CCOc1ccc(N)cc1	Exocytosis inh 101 | Exocytosis CP01 inactive
CCCCCCCSc1cc(OC)c(CCNC)cc1OC	Exocytosis inh 85 | Exocytosis CP01 inactive
CCOc1ccc(N2C(=O)CC(=O)NC2=O)cc1	none
COc1ccc(Br)cc1CNCCc1ccc2c(c1)OCO2	Exocytosis inh 59 | Exocytosis CP01 inactive
